CHO parental Ca – ATP-evoked calcium signal inhibitors, parental CHO, primary screen, counter-screen for OX1R antagonist project, cell-based, fluorescence, Fluo-8 calcium dye; parental CHO-K1, ATP-induced calcium, Fluo-8 fluorescence; inhibition, % at 5.6 µM; 330,000 tested, 0.63% active;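 active = inhibition above that plate's mean sample inhibition plus 3 SD, cut at about 26% in these data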
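Material: Parental CHO cells | Reagent: ATP | Compound dosing: Single nominal dose of 5.6 µM per compound | Detection: Intracellular calcium via Fluo-8 no-wash fluorescent dye | Read-out: % inhibition of ATP-induced calcium mobilization | Benchmarks: Low control ATP plus DMSO, high control DMSO only | Replicates: Singlicate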
V1R ag counter – agonists of human V1a receptor, primary screen, counter-screen for OXTR agonist project, fluorescence, CHO-V1R cells | Fluo-8 calcium fluorescence, agonist mode; 0% DMSO, 100% 3 nM vasopressin | activation, % at 3 µM | 320,000 tested, 0.25% active;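 active = activation above the mean activation of all tested compounds plus 3 SD, per screening run, cut at about 20% in these data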;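 note: signal is peak over basal fluorescence ratio across a 100 second FLIPR read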
OXTR ag – human OXTR agonists, primary screen, fluorescence, CHO-OTR cells, Fluo-8 calcium. Oxytocin receptor (Homo sapiens), P30559. AID 2435, 2010. 320,000 tested, 0.32% active. Fluo-8 calcium fluorescence; normalized: DMSO 0%, oxytocin 100%. activation, % at 3 µM;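 active = activation above the mean of all tested compounds plus 3 SD, cutoff set per screening run, cut at about 20% in these data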;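 note: peak over basal fluorescence ratio from a 100 s FLIPR kinetic read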
Target sequence (P30559 whole entry, looked up): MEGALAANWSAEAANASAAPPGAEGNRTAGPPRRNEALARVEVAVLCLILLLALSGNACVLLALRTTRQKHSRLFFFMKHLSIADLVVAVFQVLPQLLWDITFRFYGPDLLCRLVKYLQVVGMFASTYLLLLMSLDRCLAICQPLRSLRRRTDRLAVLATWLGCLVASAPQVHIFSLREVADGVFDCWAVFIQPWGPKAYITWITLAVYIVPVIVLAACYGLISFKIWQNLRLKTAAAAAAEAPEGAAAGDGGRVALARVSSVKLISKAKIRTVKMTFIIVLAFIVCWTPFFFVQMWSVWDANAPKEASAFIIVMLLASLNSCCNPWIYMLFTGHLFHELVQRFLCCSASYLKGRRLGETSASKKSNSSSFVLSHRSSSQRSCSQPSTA
OX1R antag-1 – OX1R (HCRTR1) antagonists, primary screen, fluorescence, CHO/OX1R cells, Fluo-8 calcium, orexin A. inhibition, % at 5 µM. AID 434989, 2010. Fluo-8 calcium fluorescence. Orexin/Hypocretin receptor type 1 (Homo sapiens), O43613. 330,000 tested, 0.43% active;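 active = inhibition above its plate's threshold, mean inhibition of all tested compounds on the plate plus 3 SD, cut at about 37% in these data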
OXTR potentiator – human OXTR potentiators, primary screen, fluorescence, CHO-OTR cells, Fluo-8 calcium; Oxytocin receptor (Homo sapiens), P30559; Fluo-8 calcium fluorescence, potentiator mode; 0% = oxytocin EC15, 100% = EC100; activation, % at 3 µM; 320,000 tested, 0.061% active; AID 2445, 2010;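 active = activation above that plate's cutoff, the mean activation of tested compounds plus 3 SD, cut at about 6.6% in these data, passing the limit was not always enough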
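Assay system: CHO cell line stably expressing human OTR | Also added: Oxytocin at about EC15, sub-maximal agonist stimulus | Times: Compound 6 min at room temperature before oxytocin, 100 s read | Measured by: Fluo-8 intracellular calcium fluorescence, ex 470-495, em 515-575 nm | Controls: EC15 oxytocin alone as 0%, 75 nM oxytocin as 100%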
OX1R antag-2 – antagonists of human orexin 1 receptor (OX1R) | 330,000 tested, 1.8% active | inhibition, % at 6.6 µM | OX1R-expressing cells, FRET antagonist read-out | Orexin/Hypocretin receptor type 1 (Homo sapiens), O43613; in the data active = inhibition mostly above about 38%, no sharp cut-off; inactive = mostly below about 40%
Each line names hits and unclear results; the compound was inactive in the other large screens. Only some compounds are listed: those with a hit (about 2.7% of all), similar ones and a draw of the others.

Cc1ccc([C@@H]2CC=C(C(=O)O)[C@H](c3ccc(Br)cc3)N2S(=O)(=O)c2ccc(C)cc2)cc1	OX1R antag-2 39.4
COc1ccc(/C=C/C(=O)OCC(=O)NCc2ccccc2Cl)cc1OC	none
NC(=O)[C@@H]1CCCNc2c(I)cc([N+](=O)[O-])cc2C(=O)N[C@@H](CCC(=O)O)C(=O)N[C@@H](CO)C(=O)N1	OX1R antag-2 67.5
Cc1ccc(CNC(=O)c2cc3c(=O)n4ccccc4nc3n(CC3CCCO3)c2=N)cc1 (stereo unspecified)	OX1R antag-2 66
O=C(COc1ccc([N+](=O)[O-])cc1)Nc1ccccc1N1CCCC1	none
CC(C)CC(=O)N1CCN(C(=O)c2ccc(F)cc2)CC1	none
O=C(NCC(c1ccco1)N1CCN(c2ccccc2F)CC1)c1ccc2c(c1)OCO2 (stereo unspecified)	none
COC(=O)c1sc(N2CCN(c3ccc(Cl)cc3)CC2)nc1N	CHO parental Ca 43.7
CCN(CCNC(=O)Nc1ccc(Cl)cc1)c1ccccc1	CHO parental Ca 55, OX1R antag-1 64, OX1R antag-2 118
Cc1cc(C(=O)COC(=O)/C=C/c2ccco2)c(C)n1C	none
CNc1ccc2c3c(cccc13)C(=O)N(C)C2=O	CHO parental Ca 79, V1R ag counter 314, OXTR ag 192, OX1R antag-1 88
COc1cc(CN2CCN(C(=O)CC(C)C)CC2)c([N+](=O)[O-])cc1OC	none
COc1ccc(CCNC(=O)c2cc3c(=O)n4ccccc4nc3n(CCCN3CCOCC3)c2=N)cc1	OX1R antag-2 51.1
Cc1ccc(C)c(N(C)C(=O)CCS(=O)(=O)c2cccc3nonc23)c1	none
Cc1noc(C)c1S(=O)(=O)NCc1cccc(Cl)c1	none
CCc1nnc(NS(=O)(=O)c2ccc(NC(=S)NC(=O)/C=C/c3ccccc3)cc2)s1	none
O=C(Nc1ccc(Br)c2ccccc12)c1ccc2ccccc2c1O	OX1R antag-2 41
COc1ccc(CNC(=O)c2cc3c(C)nc4ccccc4c3o2)c(OC)c1	CHO parental Ca 57, OX1R antag-2 56
CC1CCCN(C(=O)COC(=O)c2cc([N+](=O)[O-])ccc2N2CCOCC2)C1 (stereo unspecified)	none
c1ccc(-c2cc3c(N4CCN(c5ncccn5)CC4)ncnc3s2)cc1	none
CC(=O)NC(NC(=S)Nc1ccc(S(N)(=O)=O)cc1)C(Cl)(Cl)Cl (stereo unspecified)	none
Cc1[nH]c2ccccc2c1/C=N/NC(=O)c1cc(-c2cccs2)[nH]n1	OX1R antag-2 57.2
CCS(=O)(=O)Nc1ccc(C2=NN(C(=O)c3ccco3)C(c3ccc(C)cc3)C2)cc1 (stereo unspecified)	OXTR potentiator 11.0
O=C(NCC1CCCO1)c1ccccc1S(=O)(=O)c1ccc([N+](=O)[O-])cc1 (stereo unspecified)	OX1R antag-2 76
Cc1cccc(Nc2ncnc(N)c2[N+](=O)[O-])n1	OX1R antag-2 56.0
O=C(CC1SC(=Nc2ccccc2)N(CCCO)C1=O)Nc1ccc(Cl)cc1 (stereo unspecified)	CHO parental Ca 66, OX1R antag-1 77
Cc1c(C(=O)N2CCCCC2)c(S(=O)(=O)NCc2ccc(Cl)cc2)c(C)n1C	none
CN(C)c1ccc(-c2nnc(-c3ccccc3F)o2)cc1	OX1R antag-2 51.3
CC(=O)c1ccc(-c2ccc(C(=O)NC3CCCCCC3)o2)cc1	none
COc1ccc(Cl)cc1NC(=O)CN(C)C1CCCCC1	none
Cc1ccc(NC(=O)CCC(=O)c2ccc(F)cc2)cc1Cl	none
COc1cccc(CNC(=O)CN2c3cccc4cccc(c34)S2(=O)=O)c1	none
CC(C)c1ccc(N2C(=O)[C@@H]3Cc4ccccc4CN3C2=O)cc1	CHO parental Ca 45.2
O=C(CNCc1ccccc1)Nc1ccc(Cl)cc1	none
Cc1sc(N)nc1-c1ccc(Oc2ccccc2)cc1	none
COc1cccc(-c2csc(N3CCN(C(=S)NCC(C)C)CC3)n2)c1	none
Cc1nc(SCC(=O)c2cccs2)c2oc3ccccc3c2n1	OX1R antag-2 72.9
Cc1ccccc1CN1CCCC(C(=O)Nc2ccccc2Oc2cccnc2)C1 (stereo unspecified)	none
CCOc1ccc(S(=O)(=O)N2CCOCC2)cc1NC(=O)CSCc1ccc(C)cc1	none
O=C(NCC1CCCN1S(=O)(=O)c1cccs1)c1cccc(F)c1 (stereo unspecified)	none
CC(=O)c1c(O)cc(O)c(C(C)=O)c1O	CHO parental Ca 57, OX1R antag-2 72
O=C(c1cc(-c2ccccc2)n[nH]1)N1CCc2c([nH]c3ccccc23)C1c1ccccn1 (stereo unspecified)	none
C=CCn1c(O)c(N=NC(=O)CNC(=O)c2cccs2)c2ccccc21	none
Cc1cccc(NC(=O)CN2CCN(C(=O)c3c(C)nn(Cc4ccccc4)c3C)CC2)c1C	none
CCCCNc1c(-c2ccc(OC)c(SC(C)CC)c2)nc2ccc(C)cn12 (stereo unspecified)	CHO parental Ca 94, OX1R antag-1 87, OX1R antag-2 60
CC1Oc2ccccc2N(Cc2cccc(F)c2)C1=O (stereo unspecified)	none
Cc1ccc(-n2c(SCC(=O)N3CC(=O)Nc4ccccc43)nc3ccccc3c2=O)cc1C	OX1R antag-2 72
O=C(COC(=O)Cc1ccccc1[N+](=O)[O-])NNC(=O)c1ccc([N+](=O)[O-])cc1	OX1R antag-2 36.0
CN1C(=O)c2ccc(C(=O)Nc3ccccc3O)cc2C1=O	OX1R antag-2 40.5
COc1ccc(CN(C(=O)CSc2nnc(-c3ccccc3F)o2)c2ccc(F)cc2)cc1	CHO parental Ca 26.4
CC(C)(C)NC(=O)c1ccc2nsnc2c1	OX1R antag-2 67
CC(=O)N1CCN(c2ccc(NC(=O)c3ccc([N+](=O)[O-])cc3)cc2)CC1	none
C#CCOCCOCCOCCNc1nc(N2CCN(C(=O)CCCCCCCCCCNC(=O)[C@H]([C@@H](C)CC)n3cc(CCCCN=C(N)N)nn3)CC2)nc(N2CCN(C(=O)CCCCCCCCCCNC(=O)[C@H](CO)n3cc(CCCCCN)nn3)CC2)n1	none
CCCCNS(=O)(=O)CCNCc1ccco1	none (no result: V1R ag counter, OXTR ag, OXTR potentiator)
COc1ccc(S(=O)(=O)Nc2ccccc2-c2nnn(CC(=O)Nc3ccccc3OC)n2)cc1	CHO parental Ca 44, OX1R antag-2 60
Cc1[nH]c2ccccc2c1/C=N/Nc1ccccc1[N+](=O)[O-]	OX1R antag-2 67
COc1ccc(NC(=O)/C(C#N)=C\c2ccc(Br)o2)cc1	none

Source: PubChem (The Scripps Research Institute Molecular Screening Center)
